For orientation: Ki means the equilibrium dissociation constant of an inhibitor or competing ligand from its target. In general, Emax refers to the maximal effect, on the per cent scale that the assay sets. The EC50 is the midpoint of the concentration-response curve.

Calls of active or inactive are those of the source.

From ChEMBL document CHEMBL3822362, “Effects of N-Substitutions on the Tetrahydroquinoline (THQ) Core of Mixed-Efficacy μ-Opioid Receptor (MOR)/δ-Opioid Receptor (DOR) Ligands” (J Med Chem, 2016) come the findings set out here.

Assay [1] addresses T1, Mu-type opioid receptor (Rattus norvegicus, UniProt P33535). Kind of assay: Displacement of [3H]diprenorphine from rat MOR transfected in rat C6 cell membranes after 1 hr by liquid scintillation counting. The procedure, abridged:
(§1)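 Membranes (20 μg protein/tube) in 50 mM Tris-HCl pH 7.4 with 0.2 nM [3H]diprenorphine and varying peptidomimetic concentrations, 1 h at room temperature to equilibrium. GF/C filtration, five buffer washes, scintillation counting. Nonspecific binding with 10 μM naloxone.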
In general terms: Displacement assays read how much labelled ligand stays bound in the presence of the test substance.

Assay [2] has as its target T2, Delta-type opioid receptor (Rattus norvegicus, UniProt P33533). The experiment in a line: Displacement of [3H]diprenorphine from rat DOR transfected in rat C6 cell membranes after 1 hr by liquid scintillation counting. In short, it runs like this: as §1
The target in assay [3] is T3, Kappa-type opioid receptor (Homo sapiens, UniProt P41145). The experiment in a line: Displacement of [3H]diprenorphine from human KOR expressed in CHO cell membranes after 1 hr by liquid scintillation counting. The procedure, abridged:
as §1

Assay [4] concerns the target Mu-type opioid receptor (Rattus norvegicus) (UniProt P33535). Kind of assay: Agonist activity at rat MOR transfected in rat C6 cell membranes at 10 uM after 1 hr by [35S]GTPgammaS assay relative to DAMGO. It is filed as functional. The procedure, abridged: (§2)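 Membranes (10–20 μg protein) from cells grown to confluence in DMEM/10% FBS, incubated 1 h at 25 °C in 50 mM Tris-HCl, 100 mM NaCl, 5 mM MgCl2, pH 7.4 with 0.1 nM [35S]GTPγS, 30 μM GDP and varying peptidomimetic concentrations. Filtered on GF/C, counted by scintillation. % stimulation relative to 10 μM DAMGO (MOR), DPDPE (DOR) or U69,593 (KOR).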
A general note: Binding of GTPγS marks nucleotide exchange on a G protein.

The target of assay [5] is Delta-type opioid receptor (Rattus norvegicus) (UniProt P33533). The experiment in a line: Agonist activity at rat DOR transfected in rat C6 cell membranes at 10 uM after 1 hr by [35S]GTPgammaS assay relative to DPDPE. Type of assay: functional. The procedure, abridged:
as §2

The target of assay [6] is T3, Kappa-type opioid receptor. The experiment in a line: Agonist activity at human KOR expressed in CHO cell membranes at 10 uM after 1 hr by [35S]GTPgammaS assay relative to U69,593. Type of assay: functional. In short, it runs like this: as §2
Assay [7] has as its target T1, Mu-type opioid receptor. The experiment in a line: Agonist activity at rat MOR transfected in rat C6 cell membranes after 1 hr by [35S]GTPgammaS assay. It is filed as functional. In short, it runs like this:
as §2

The target in assay [8] is T2, Delta-type opioid receptor. Kind of assay: Agonist activity at rat DOR transfected in rat C6 cell membranes after 1 hr by [35S]GTPgammaS assay. Type of assay: functional. In short, it runs like this:
as §2

Assay [9] addresses T3, Kappa-type opioid receptor. Kind of assay: Agonist activity at human KOR expressed in CHO cell membranes after 1 hr by [35S]GTPgammaS assay. It is filed as functional. The procedure, abridged: as §2
Assay [10] has as its system Mus musculus. Kind of assay: Antinociceptive activity in C57BL/6 mouse assessed as increase in latency time to tail flick at 1 to 10 mg/kg, ip measured at 30 min interval by warm water tail withdrawal assay. Type of assay: functional, organism-based. The procedure, abridged:
(§3)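 Adult male C57BL/6 mice, 20–30 g, 8–16 weeks. Saline ip, baseline read 30 min later. Then three increasing ip doses every 30 min, in water or 1:1:8 ethanol:Alkumuls:water, giving cumulative 1, 3.2 and 10 mg/kg. Tail tip (2–3 cm) put in 50 °C water 30 min after each injection; latency to withdraw or flick read, 20 s cutoff; n = 3.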

Assay [11] relates to Mus musculus. Kind of assay: Antinociceptive activity in C57BL/6 mouse assessed as increase in latency time to tail flick at 1 to 3.2 mg/kg, ip measured at 30 min interval by warm water tail withdrawal assay. It is filed as functional, organism-based. In short, it runs like this: as §3
Assay [12] relates to Mus musculus. Kind of assay: Antinociceptive activity in C57BL/6 mouse assessed as time duration of action at 10 mg/kg, ip by warm water tail withdrawal assay. It is filed as functional. In short, it runs like this: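 Male C57BL/6 mice given a single 10 mg/kg ip dose. Tail-withdrawal latency in 50 °C water (2–3 cm tail tip, 20 s cutoff) read at varying times after dosing to follow duration of antinociception; n = 3.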

Assay [13] relates to Mus musculus. Kind of assay: Antinociceptive activity in C57BL/6 mouse assessed as latency time to tail flick at 10 mg/kg, ip measured at 30 min interval by warm water tail withdrawal assay. It is filed as functional. In short, it runs like this:
as §3

T3 sequence (P41145 whole entry): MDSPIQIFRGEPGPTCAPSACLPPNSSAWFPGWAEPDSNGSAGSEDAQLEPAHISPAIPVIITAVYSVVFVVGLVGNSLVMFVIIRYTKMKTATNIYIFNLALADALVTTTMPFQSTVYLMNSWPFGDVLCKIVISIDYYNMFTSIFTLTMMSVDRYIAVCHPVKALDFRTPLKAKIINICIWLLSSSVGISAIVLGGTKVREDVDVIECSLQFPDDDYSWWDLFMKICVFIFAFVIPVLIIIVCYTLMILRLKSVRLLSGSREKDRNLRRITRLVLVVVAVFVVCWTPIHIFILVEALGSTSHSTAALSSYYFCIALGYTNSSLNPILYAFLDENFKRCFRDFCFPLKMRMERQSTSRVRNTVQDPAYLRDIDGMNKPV
T1 sequence (P33535 whole entry): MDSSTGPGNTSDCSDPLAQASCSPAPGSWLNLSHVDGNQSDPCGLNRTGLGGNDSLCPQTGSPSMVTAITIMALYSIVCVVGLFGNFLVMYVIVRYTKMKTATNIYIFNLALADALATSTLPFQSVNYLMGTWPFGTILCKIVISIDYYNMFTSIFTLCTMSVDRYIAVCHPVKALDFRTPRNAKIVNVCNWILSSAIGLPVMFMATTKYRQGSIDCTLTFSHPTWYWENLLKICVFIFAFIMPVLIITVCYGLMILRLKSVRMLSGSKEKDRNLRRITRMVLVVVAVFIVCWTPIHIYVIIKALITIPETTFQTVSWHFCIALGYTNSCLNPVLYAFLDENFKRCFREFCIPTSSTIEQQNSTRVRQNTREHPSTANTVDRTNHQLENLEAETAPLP
Mu-type opioid receptor (Rattus norvegicus), sequence (P33535 whole entry): as above
T2 sequence (P33533 whole entry): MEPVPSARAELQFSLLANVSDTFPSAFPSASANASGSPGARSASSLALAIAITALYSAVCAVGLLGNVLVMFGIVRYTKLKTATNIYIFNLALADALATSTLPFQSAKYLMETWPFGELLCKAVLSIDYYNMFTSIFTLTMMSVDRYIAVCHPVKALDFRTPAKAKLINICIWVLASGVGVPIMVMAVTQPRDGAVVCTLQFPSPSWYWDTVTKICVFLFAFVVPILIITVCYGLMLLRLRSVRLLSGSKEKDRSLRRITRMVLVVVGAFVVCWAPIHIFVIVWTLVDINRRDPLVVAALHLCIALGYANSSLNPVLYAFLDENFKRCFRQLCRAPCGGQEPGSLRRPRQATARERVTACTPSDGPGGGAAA
Delta-type opioid receptor (Rattus norvegicus), sequence (P33533 whole entry): as above

As to `Cc1cc(O)cc(C)c1C[C@H](N)C(=O)N[C@@H]1CCN(C(=O)C2CCC2)c2ccc(Cc3ccccc3)cc21`, the Ki turned out to be 0.23 nM at Mu-type opioid receptor [1], 0.15 nM in assay [2] and 56 nM in assay [3]. Further, the maximal response (Emax) came to 94% in assay [4] and 58% in assay [5]. The Emax entry in [6] is “inactive”. The EC50 is 2.1 nM at Mu-type opioid receptor [7], 5.1 nM in assay [8] (read-out: EC50) and “Not Active” in [9] (cho). Further, in the assay with Mus musculus [10], the outcome was inactive.

Take `Cc1cc(O)cc(C)c1C[C@H](N)C(=O)N[C@@H]1CCN(CC(=O)O)c2ccc(Cc3ccccc3)cc21`: the values for the Ki (at Mu-type opioid receptor [1]; in [2]; in assay [3]) were 4.4 nM, 67 nM and 280 nM, respectively. In assay [4], the Emax worked out at 87%. Besides, the Emax result in assay [5] and in assay [6] was “inactive” throughout. Further, the EC50 on Mu-type opioid receptor [7] was 78 nM; in [8] (c6) it was “Not Active”; in [9] (cho), “Not Active”.

Take `Cc1cc(O)cc(C)c1C[C@H](N)C(=O)N[C@@H]1CCN(C(=O)C(C)C)c2ccc(Cc3ccccc3)cc21`: the Ki was 0.38 nM on Mu-type opioid receptor [1], 0.53 nM in assay [2] and 76 nM in assay [3]. The values for the Emax in assay [4], in [5] and in [6] were 95%, 52% and 41%, respectively. Besides, the EC50 is 9.6 nM at Mu-type opioid receptor [7], 25 nM in assay [8] (read-out: EC50) and over 1300 nM in [9] (read-out: EC50). The result in the assay on Mus musculus [10] was inactive.

As for `CCC(=O)N1CC[C@@H](NC(=O)[C@@H](N)Cc2c(C)cc(O)cc2C)c2cc(Cc3ccccc3)ccc21`, the values for the Ki (on Mu-type opioid receptor [1]; in assay [2]; in assay [3]) were 0.12 nM, 1.1 nM and 40 nM, respectively. The Emax in [4] worked out at 96%; in assay [5], 58%; in [6] it was 32%. Further, the figures for the EC50 (at Mu-type opioid receptor [7]; in assay [8] (read-out: EC50); in assay [9] (read-out: EC50)) were 3.9 nM, 32 nM and 880 nM, respectively.

On to `Cc1cc(O)cc(C)c1C[C@H](N)C(=O)N[C@@H]1CCNc2ccc(Cc3ccccc3)cc21`, for which, in the assay with Mus musculus [11], the result was inactive. Further, the Time in the assay with Mus musculus [12] is 1 h.

As for `CCOC(=O)CN1CC[C@@H](NC(=O)[C@@H](N)Cc2c(C)cc(O)cc2C)c2cc(Cc3ccccc3)ccc21`, the Ki is 0.37 nM at Mu-type opioid receptor [1], 0.58 nM in assay [2] and 15 nM in assay [3]. Moreover, the Emax turned out to be 79% in assay [4], 34% in assay [5] and 24% in [6]. For the same compound, the results for the EC50 (at Mu-type opioid receptor [7]; in assay [8] (read-out: EC50); in assay [9] (read-out: EC50)) were 5.1 nM, 15 nM and over 1300 nM, respectively.

As to `CCC(=O)N1CC[C@@H](NC(=O)[C@@H](N)Cc2c(C)cc(O)cc2C)c2cc(Cc3ccc4ccccc4c3)ccc21`, the Ki on Mu-type opioid receptor [1] was 0.28 nM; in assay [2], 0.21 nM; in assay [3] it was 58 nM. The Emax in assay [4] came out at 75%; in assay [6], 15%. Besides, the EC50 on Mu-type opioid receptor [7] is 13 nM; in [8] (c6), “Not Active”; in [9] (read-out: EC50), over 1400 nM. Besides, the result in the assay on Mus musculus [10] was inactive.

Take `Cc1cc(O)cc(C)c1C[C@H](N)C(=O)N[C@@H]1CCN(C(=O)c2ccccc2)c2ccc(Cc3ccccc3)cc21`: the Ki was 0.08 nM at Mu-type opioid receptor [1], 0.24 nM in [2] and 39 nM in assay [3]. Moreover, the values for the Emax in assay [4] and in [6] were 74% and 16%, respectively. Further, the half-maximal effective concentration (EC50) was 2.6 nM at Mu-type opioid receptor [7], “Not Active” in assay [8] (c6) and 430 nM in assay [9] (read-out: EC50). In the assay on Mus musculus [10], the result was inactive.

`Cc1cc(O)cc(C)c1C[C@H](N)C(=O)N[C@@H]1CCN(C(=O)C2CC2)c2ccc(Cc3ccccc3)cc21`: the Ki is 0.1 nM at Mu-type opioid receptor [1], 0.35 nM in assay [2] and 25 nM in assay [3]. For the same compound, the Emax in assay [4] came out at 88%; in assay [5], 69%; in assay [6] it was 32%. Further, the EC50 at Mu-type opioid receptor [7] was 1.8 nM; in assay [8] (read-out: EC50) it was 10 nM; in assay [9] (read-out: EC50) it was 1000 nM. Also, the Time with Mus musculus [13] was 11 s.

For `CC(=O)N1CC[C@@H](NC(=O)[C@@H](N)Cc2c(C)cc(O)cc2C)c2cc(Cc3ccccc3)ccc21`, in the assay on Mus musculus [10], the outcome was inactive.

For the compound `CCCC(=O)N1CC[C@@H](NC(=O)[C@@H](N)Cc2c(C)cc(O)cc2C)c2cc(Cc3ccccc3)ccc21`, the Ki at Mu-type opioid receptor [1] stood at 0.1 nM; in [2], 1 nM; in assay [3], 50 nM. The Emax stood at 53% in assay [4], 44% in assay [5] and 22% in [6]. Also, the EC50 on Mu-type opioid receptor [7] was 3.5 nM; in assay [8] (read-out: EC50) it was 8.1 nM; in assay [9] (read-out: EC50) it was over 1200 nM.

Regarding `Cc1cc(O)cc(C)c1C[C@H](N)C(=O)N[C@@H]1CCN(CC(N)=O)c2ccc(Cc3ccccc3)cc21`, the Ki on Mu-type opioid receptor [1] turned out to be 0.23 nM; in [2] it was 2 nM; in assay [3] it was 4.3 nM. Further, the maximal response (Emax) amounted to 99% in assay [4], 34% in [5] and 49% in [6]. For the same compound, the EC50 stood at 1.5 nM on Mu-type opioid receptor [7], 270 nM in assay [8] (read-out: EC50) and 380 nM in [9] (read-out: EC50). Also, the result in the assay on Mus musculus [10] was inactive.

Turning to `COC(=O)N1CC[C@@H](NC(=O)[C@@H](N)Cc2c(C)cc(O)cc2C)c2cc(Cc3ccc4ccccc4c3)ccc21`, the Ki came to 0.32 nM on Mu-type opioid receptor [1], 1 nM in [2] and 190 nM in [3]. The same compound came in with an Emax in assay [4] of 110%. The EC50 at Mu-type opioid receptor [7] was 0.39 nM; in assay [8] (c6), “Not Active”; in [9] (cho), “Not Active”. For the same compound, the outcome in the assay with Mus musculus [10] was inactive.

On to `CCCC(=O)N1CC[C@@H](NC(=O)[C@@H](N)Cc2c(C)cc(O)cc2C)c2cc(Cc3ccc4ccccc4c3)ccc21`, for which the Ki on Mu-type opioid receptor [1] worked out at 0.14 nM; in [2], 0.8 nM; in [3], 64 nM. This compound also yielded an Emax in assay [4] of 92%. Further, the Emax entry in assay [5] and in [6] was “inactive” throughout. In addition, the EC50 at Mu-type opioid receptor [7] was 0.9 nM; in assay [8] (c6) it was “Not Active”; in [9] (cho), “Not Active”. The result in the assay on Mus musculus [10] was inactive.

As for `COCC(=O)N1CC[C@@H](NC(=O)[C@@H](N)Cc2c(C)cc(O)cc2C)c2cc(Cc3ccccc3)ccc21`, the Ki at Mu-type opioid receptor [1] is 0.15 nM; in assay [2], 2.1 nM; in assay [3] it was 34 nM. Also, the figures for the Emax in assay [4], in [5] and in assay [6] were 91%, 47% and 38%, respectively. Further, the concentration giving a half-maximal response (EC50) at Mu-type opioid receptor [7] was 3 nM; in [8] (read-out: EC50) it was 67 nM; in assay [9] (read-out: EC50), over 1700 nM. For the same compound, the outcome with Mus musculus [10] was inactive.

Consider `COC(=O)N1CC[C@@H](NC(=O)[C@@H](N)Cc2c(C)cc(O)cc2C)c2cc(Cc3ccccc3)ccc21`, for which the Ki at Mu-type opioid receptor [1] is 0.19 nM; in [2], 0.51 nM; in [3], 29 nM. For the same compound, the Emax turned out to be 95% in [4], 40% in assay [5] and 28% in assay [6]. Besides, the EC50 turned out to be 0.78 nM at Mu-type opioid receptor [7], 14 nM in assay [8] (read-out: EC50) and 250 nM in [9] (read-out: EC50). Besides, the Time is 20 s in the assay with Mus musculus [13] and 1 h with Mus musculus [12].
